In experiment [1] the target is T1, Protein arginine N-methyltransferase 6 (Homo sapiens, UniProt Q96LA8). In words: Inhibition of PRMT6 (unknown origin) assessed as reduction in incorporation of [3H]-labeled methyl group into biotinylated substrate using [3H-SAM] at 10 uM incubated for 1 hr by scintillation proximity assay. In outline: (§1)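 Panel of 33 methyltransferases (22 PKMTs, 3 DNMTs, 8 PRMTs), each tested at 10 and 50 μM compound. Activity was read as ³H-methyl transfer from ³H-SAM in a radiometric assay done as previously described.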
T1 sequence (Q96LA8 whole entry, looked up): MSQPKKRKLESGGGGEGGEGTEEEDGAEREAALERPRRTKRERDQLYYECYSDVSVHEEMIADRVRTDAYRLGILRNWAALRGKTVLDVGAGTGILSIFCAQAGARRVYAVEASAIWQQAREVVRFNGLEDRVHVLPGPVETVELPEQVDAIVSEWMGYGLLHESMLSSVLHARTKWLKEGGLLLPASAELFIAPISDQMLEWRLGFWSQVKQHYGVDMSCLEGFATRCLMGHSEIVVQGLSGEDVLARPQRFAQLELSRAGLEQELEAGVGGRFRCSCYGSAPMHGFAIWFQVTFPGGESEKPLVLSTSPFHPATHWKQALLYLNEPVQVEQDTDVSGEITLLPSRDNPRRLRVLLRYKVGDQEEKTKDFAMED
On the technique in general: SPA uses beads or plates that emit light when radiolabelled molecules are held near them.

Experiment [2] has as its target Histone-lysine N-methyltransferase SETDB1 (Homo sapiens) (UniProt Q15047). In words: Inhibition of SETDB1 (unknown origin) assessed as reduction in incorporation of [3H]-labeled methyl group into biotinylated substrate using [3H-SAM] at 10 uM incubated for 1 hr by scintillation proximity assay. The method, boiled down: as §1
Experiment [3] addresses N-lysine methyltransferase KMT5A (Homo sapiens) (UniProt Q9NQR1). In words: Inhibition of SETD8 (unknown origin) assessed as reduction in incorporation of [3H]-labeled methyl group into biotinylated substrate using [3H-SAM] at 10 uM incubated for 1 hr by scintillation proximity assay. The method, boiled down:
as §1

The target of experiment [4] is Protein arginine N-methyltransferase 8 (Homo sapiens, UniProt Q9NR22). In words: Inhibition of PRMT8 (unknown origin) assessed as reduction in incorporation of [3H]-labeled methyl group into biotinylated substrate using [3H-SAM] at 50 uM incubated for 1 hr by scintillation proximity assay relative to control. In outline: as §1
Chain of Protein arginine N-methyltransferase 8 (Q9NR22 2-394 limits assumed): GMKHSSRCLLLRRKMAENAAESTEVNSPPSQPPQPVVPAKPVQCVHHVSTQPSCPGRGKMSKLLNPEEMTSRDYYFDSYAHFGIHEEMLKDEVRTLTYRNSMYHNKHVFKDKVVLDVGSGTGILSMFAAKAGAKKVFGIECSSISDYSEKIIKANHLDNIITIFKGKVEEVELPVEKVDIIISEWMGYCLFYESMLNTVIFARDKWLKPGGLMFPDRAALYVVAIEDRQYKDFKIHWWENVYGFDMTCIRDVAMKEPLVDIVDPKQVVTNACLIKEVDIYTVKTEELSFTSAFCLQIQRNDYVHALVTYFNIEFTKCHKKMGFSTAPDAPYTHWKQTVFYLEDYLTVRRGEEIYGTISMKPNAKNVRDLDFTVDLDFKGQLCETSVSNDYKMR
Experiment [5] deals with Protein arginine N-methyltransferase 1 (Homo sapiens, UniProt Q99873). In words: Inhibition of PRMT1 in human MCF7 cells assessed as reduction in H4R3me2a levels incubated for 2 days by fluorescence based assay. It counts as cell-based. In outline:
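MCF7 cells with endogenous PRMT1 were treated with compound for 2 days, with MS023 (1 μM) as positive control. The H4R3me2a fluorescence signal was normalized to H4 and fitted nonlinearly to give IC50.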

The target in experiment [6] is T1, Protein arginine N-methyltransferase 6. In words: Inhibition of human PRMT6 assessed as Kinact/Ki ratio pre-incubated for 1 to 30 mins using [3H]SAM as donor and [3H]methylated biotin-labeled peptide as substrate by scintillation proximity assay.
In experiment [7] the target is Histone-lysine N-methyltransferase SETD2 (Homo sapiens) (UniProt Q9BYW2). In words: Inhibition of SETD2 (unknown origin) assessed as reduction in incorporation of [3H]-labeled methyl group into biotinylated substrate using [3H-SAM] at 10 uM incubated for 1 hr by scintillation proximity assay. The method, boiled down: as §1
Chain of Histone-lysine N-methyltransferase SETD2 (Homo sapiens) (Q9BYW2 whole entry): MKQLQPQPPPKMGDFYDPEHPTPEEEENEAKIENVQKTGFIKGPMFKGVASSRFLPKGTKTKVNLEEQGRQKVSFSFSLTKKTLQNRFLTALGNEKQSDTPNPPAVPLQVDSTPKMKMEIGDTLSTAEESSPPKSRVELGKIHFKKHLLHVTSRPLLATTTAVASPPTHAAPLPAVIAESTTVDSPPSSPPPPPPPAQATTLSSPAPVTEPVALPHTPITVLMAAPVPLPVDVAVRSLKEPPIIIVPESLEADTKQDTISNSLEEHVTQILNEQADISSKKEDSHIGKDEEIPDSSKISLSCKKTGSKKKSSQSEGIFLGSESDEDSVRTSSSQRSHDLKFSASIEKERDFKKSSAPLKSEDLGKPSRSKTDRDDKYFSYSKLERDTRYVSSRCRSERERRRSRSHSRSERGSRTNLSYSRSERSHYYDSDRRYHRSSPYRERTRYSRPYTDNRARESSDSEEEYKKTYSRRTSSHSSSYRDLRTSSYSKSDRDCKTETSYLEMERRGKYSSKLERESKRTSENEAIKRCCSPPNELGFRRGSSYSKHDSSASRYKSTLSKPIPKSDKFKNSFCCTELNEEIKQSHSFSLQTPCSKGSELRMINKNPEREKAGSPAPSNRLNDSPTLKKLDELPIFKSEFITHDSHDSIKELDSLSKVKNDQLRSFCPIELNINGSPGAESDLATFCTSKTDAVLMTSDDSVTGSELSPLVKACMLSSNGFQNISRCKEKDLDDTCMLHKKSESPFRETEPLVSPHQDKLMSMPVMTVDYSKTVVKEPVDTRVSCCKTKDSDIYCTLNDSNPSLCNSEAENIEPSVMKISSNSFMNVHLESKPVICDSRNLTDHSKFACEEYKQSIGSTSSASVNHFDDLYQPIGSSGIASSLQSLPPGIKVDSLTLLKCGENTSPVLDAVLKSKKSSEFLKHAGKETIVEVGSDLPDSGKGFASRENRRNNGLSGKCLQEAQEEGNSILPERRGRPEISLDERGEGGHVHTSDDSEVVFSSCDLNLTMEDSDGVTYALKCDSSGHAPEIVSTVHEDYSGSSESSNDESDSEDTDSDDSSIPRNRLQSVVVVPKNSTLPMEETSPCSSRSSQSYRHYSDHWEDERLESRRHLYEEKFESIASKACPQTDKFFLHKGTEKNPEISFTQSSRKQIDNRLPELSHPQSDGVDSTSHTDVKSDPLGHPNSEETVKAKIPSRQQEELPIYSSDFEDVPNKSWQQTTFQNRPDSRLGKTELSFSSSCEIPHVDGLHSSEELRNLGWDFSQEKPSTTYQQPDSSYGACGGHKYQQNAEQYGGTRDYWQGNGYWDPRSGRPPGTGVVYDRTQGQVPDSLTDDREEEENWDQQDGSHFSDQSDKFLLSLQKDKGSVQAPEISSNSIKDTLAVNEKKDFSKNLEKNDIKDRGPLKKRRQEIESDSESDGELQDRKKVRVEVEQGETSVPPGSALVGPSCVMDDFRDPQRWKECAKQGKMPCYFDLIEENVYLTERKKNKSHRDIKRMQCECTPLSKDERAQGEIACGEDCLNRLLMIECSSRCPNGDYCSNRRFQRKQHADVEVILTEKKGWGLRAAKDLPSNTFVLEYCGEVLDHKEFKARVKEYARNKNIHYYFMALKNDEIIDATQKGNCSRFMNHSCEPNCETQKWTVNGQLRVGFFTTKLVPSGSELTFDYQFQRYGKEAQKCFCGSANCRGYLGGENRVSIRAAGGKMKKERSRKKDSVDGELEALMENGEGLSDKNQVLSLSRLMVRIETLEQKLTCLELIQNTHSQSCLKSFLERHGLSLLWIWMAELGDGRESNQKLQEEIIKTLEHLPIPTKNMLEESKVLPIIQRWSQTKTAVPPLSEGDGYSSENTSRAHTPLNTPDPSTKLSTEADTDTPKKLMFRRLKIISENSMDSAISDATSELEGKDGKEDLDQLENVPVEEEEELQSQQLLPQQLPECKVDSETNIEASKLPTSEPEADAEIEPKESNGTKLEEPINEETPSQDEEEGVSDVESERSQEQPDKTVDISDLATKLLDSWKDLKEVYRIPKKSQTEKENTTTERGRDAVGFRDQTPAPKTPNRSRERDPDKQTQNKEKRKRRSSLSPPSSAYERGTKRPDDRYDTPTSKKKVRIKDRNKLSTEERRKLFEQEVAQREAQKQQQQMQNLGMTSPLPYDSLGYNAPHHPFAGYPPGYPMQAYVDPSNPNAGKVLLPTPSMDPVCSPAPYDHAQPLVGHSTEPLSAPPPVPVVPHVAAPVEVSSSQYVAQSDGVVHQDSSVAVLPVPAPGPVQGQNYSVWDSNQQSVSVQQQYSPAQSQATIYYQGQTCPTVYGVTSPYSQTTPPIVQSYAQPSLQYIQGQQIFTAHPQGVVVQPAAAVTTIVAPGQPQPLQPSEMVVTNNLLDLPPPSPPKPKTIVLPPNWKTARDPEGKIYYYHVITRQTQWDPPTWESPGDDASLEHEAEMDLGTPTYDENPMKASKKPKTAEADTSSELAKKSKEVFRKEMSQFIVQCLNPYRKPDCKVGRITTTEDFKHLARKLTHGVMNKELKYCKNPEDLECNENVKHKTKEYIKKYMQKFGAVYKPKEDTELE

Each structure is given as a SMILES string. pIC50: −log10 of the molar value. The source made the active and inactive calls. The rule behind the calls is not given here. Some results are limits rather than exact numbers.

Chain of N-lysine methyltransferase KMT5A (Homo sapiens) (Q9NQR1 whole entry): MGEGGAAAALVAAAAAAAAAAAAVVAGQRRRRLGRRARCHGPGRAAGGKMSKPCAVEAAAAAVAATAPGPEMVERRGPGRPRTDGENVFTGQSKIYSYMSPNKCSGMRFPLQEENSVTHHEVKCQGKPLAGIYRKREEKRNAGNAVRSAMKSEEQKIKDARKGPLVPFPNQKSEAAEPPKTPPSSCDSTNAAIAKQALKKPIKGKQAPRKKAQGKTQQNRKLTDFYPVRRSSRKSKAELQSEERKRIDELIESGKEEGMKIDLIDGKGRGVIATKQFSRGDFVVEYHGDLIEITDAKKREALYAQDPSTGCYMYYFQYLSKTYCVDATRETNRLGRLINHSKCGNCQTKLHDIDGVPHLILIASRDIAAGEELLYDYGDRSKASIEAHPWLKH

Consider `C=CC(=O)Nc1cccc(-c2c[nH]cc2CN(C)CCN)c1`, for which the inhibition in experiment [1] is above 90%; in experiment [4] it was above 50%; in experiment [5], “Dose-dependent effect”. The inhibition entry in experiment [2], in experiment [3] and in experiment [7] was “inactive” each time. In experiment [5], the pIC50 is 5.25. The Ratio in experiment [6] was 8.3 ×10⁴ /M/s.

As a reminder, the inhibition is the share of the control response that was lost under treatment. What is called pIC50 is −log10 of the IC50, conventionally taken in molar units.
